MC4R antag cAMP: MC4R antagonists of cAMP signaling, primary screen, cell-based, TR-FRET, antagonist arm of biased-ligand search. Melanocortin receptor 4 (Homo sapiens), P32245. MC4R-expressing cells, MTII-stimulated cAMP, LANCE TR-FRET. inhibition, % at 6.5 µM. 360,000 compounds, 0.48% hits. AID 540295, 2011;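 active = inhibition above its plate's cutoff, the mean of tested wells on that plate plus 3 SD, cut at about 29% in these data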;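 also: 0% = Melanotan II alone and 100% = Melanotan II plus saturating MCL0020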
Target sequence (P32245 whole entry, looked up): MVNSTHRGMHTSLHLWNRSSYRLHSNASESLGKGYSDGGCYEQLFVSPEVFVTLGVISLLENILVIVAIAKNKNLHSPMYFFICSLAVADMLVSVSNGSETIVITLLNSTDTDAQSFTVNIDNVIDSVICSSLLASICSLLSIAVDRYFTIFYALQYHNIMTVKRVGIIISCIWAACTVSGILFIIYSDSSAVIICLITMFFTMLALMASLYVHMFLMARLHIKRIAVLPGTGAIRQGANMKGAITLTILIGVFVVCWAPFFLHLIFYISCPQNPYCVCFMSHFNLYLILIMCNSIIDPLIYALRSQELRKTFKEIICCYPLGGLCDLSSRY
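System: U2OS-MC4R stable cell line; Technique: Eu-cAMP/anti-cAMP TR-FRET, emission 671 nm; Repeats: single well per compound; Also added: Melanotan II; Dosing: one concentration, 6.5 µM nominal; Schedule: 30-min compound, 1-h challenge, 1-h detection, room temperature.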
Exocytosis inh: LAMP-1 surface exposure blockers, TALL-104 cells – cell-based, flow cytometry, MLPCN library, primary screen; TALL-104 LAMP-1 surface exposure; cells stimulated with thapsigargin and PMA; inhibition, % at 10 µM; 360,000 compounds, 0.66% hits; AID 651702, 2012;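 active = inhibition above about 55%, limit read from the data; inconclusive = no clear call, values can overlap the other calls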
MC4R ag barr: MC4R agonists recruiting beta-arrestin, primary screen, cell-based, luminescence, agonist arm of biased-ligand search | Melanocortin receptor 4 (Homo sapiens), P32245 | U2OS MC4R beta-arrestin complementation; percent of melanotan II response, DMSO zero | activation, % at 8.9 µM | 360,000 compounds, 0.98% hits;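 active = activation above a per-plate cutoff, the mean activation of sample wells on that plate plus 3 SD, cut at about 8% in these data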
Myeloid diff MLP: induction of myeloid progenitor differentiation, primary screen, cell-based, flow cytometry, MLPCN library; ER-HoxA9 myeloid progenitors, lysozyme-GFP differentiation; 360,000 compounds, 1% hits; AID 624256, 2012; calls only at 10 µM;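 active = normalized GFP-positive differentiation at or above the plate's own cutoff, the solvent-only control mean plus 3 SD; inconclusive = no clear call, values can overlap the other calls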;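 also: cells exposed to compound for four days before flow analysis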
EBI2 antag: EBI2 receptor antagonists, beta-arrestin recruitment, primary screen, cell-based, luminescence, 7a,25-OHC stimulation, uHTS. 7a,25-OHC stimulated. inhibition, % at 5 µM. 360,000 compounds, 0.81% hits. AID 651636, 2012; in the data active = inhibition above about 38%;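 also: enzyme fragment complementation signal reports receptor beta-arrestin coupling in cells; 0% = agonist plus DMSO wells and 100% = wells without agonist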
Target sequence (P32249 whole entry, looked up, the tested form may be a part): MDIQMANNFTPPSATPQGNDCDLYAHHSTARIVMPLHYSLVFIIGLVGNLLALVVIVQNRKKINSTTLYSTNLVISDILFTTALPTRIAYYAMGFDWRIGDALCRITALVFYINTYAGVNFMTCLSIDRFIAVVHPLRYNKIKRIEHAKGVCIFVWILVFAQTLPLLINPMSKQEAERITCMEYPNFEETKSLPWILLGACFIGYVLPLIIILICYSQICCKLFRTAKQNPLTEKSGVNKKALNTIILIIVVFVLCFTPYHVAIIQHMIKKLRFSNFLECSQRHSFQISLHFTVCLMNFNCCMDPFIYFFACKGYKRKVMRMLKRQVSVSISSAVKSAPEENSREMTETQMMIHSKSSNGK
EBI2 antag conf: EBI2 antagonist hit retest, beta-arrestin, confirmation, cell-based, single concentration, luminescence, 7a,25-OHC stimulation; shares compounds with EBI2 antag; 7a,25-OHC antagonism; inhibition, % at 5 µM; 2,400 compounds, 29% hits; AID 651997, 2013;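 active = inhibition of at least 50%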
EBI2 agonist: EBI2 agonist activity of antagonist hits, confirmation, counter-screen for EBI2 antagonist project, cell-based, single concentration, agonist mode, luminescence; AID 652000, 2013; EBI2-expressing cells, 60 min; 0% vehicle, 100% 7α,25-dihydroxycholesterol control; 2,400 tested, under 10 active; shares compounds with EBI2 antag; activation, % at 5 µM;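 active = activation of at least 50%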
bGal cs: E. coli beta-galactosidase enzyme inhibition, confirmation, counter-screen for EBI2 antagonist project, biochemical, luminescence, single concentration; purified beta-galactosidase, luminescent Galacton Star, 15 min; shares compounds with EBI2 antag; inhibition, % at 5 µM; 2,400 compounds, 1% hits;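 active = replicate-average signal at least 3 plate SD below neutral wells, shown as high inhibition, flagging enzyme-inhibiting false positives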;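 also: 0% = DMSO wells with enzyme and 100% = wells lacking enzyme; higher means stronger loss of beta-gal luminescence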
Active calls of the source: *. Compounds with a hit are over-represented: about 3.7% of the library has one in this group of screens.

What do the screens show for `O=C(CC1C[C@H](C(=O)N2CCOCC2)[C@@]2(CCC3CCCC3)c3[nH]c4ccccc4c3CCN2C1=O)NCC12CC3CC(CC(C3)C1)C2` (stereo not given in full)?
MC4R antag cAMP: 2.8; Exocytosis inh: -0.7; MC4R ag barr: -3.2; Myeloid diff MLP: inactive; EBI2 antag: 11.8

How did COCCCN(Cc1ccco1)C(=O)Cn1ncc2c(=O)oc3ccc(C)cc3c21 do in these assays?
MC4R antag cAMP: 9.2; Exocytosis inh: -0.9; MC4R ag barr: 1.3; Myeloid diff MLP: inactive; EBI2 antag: 54.9*; EBI2 antag conf: 39.7; EBI2 agonist: -1.5; bGal cs: -11.8

Results for CN(c1ccc(C(=O)NCc2ccc3c(c2)OCO3)cc1)S(C)(=O)=O ?
MC4R antag cAMP: 8.0; Exocytosis inh: -0.1; MC4R ag barr: -1.4; Myeloid diff MLP: inactive; EBI2 antag: 4.0

Results for O=C(COC(=O)c1cc([N+](=O)[O-])ccc1N1CCOCC1)c1ccc(OC(F)F)cc1OC(F)F ?
MC4R antag cAMP: 0.0; Exocytosis inh: -2.7; MC4R ag barr: -2.1; Myeloid diff MLP: inactive; EBI2 antag: 43.5*; EBI2 antag conf: 18.3; EBI2 agonist: 0.1; bGal cs: 8.2

How did Cc1ccc(NC(=O)C2CCCN(S(=O)(=O)c3cccc4nonc34)C2)cc1 (stereo not given) do in these assays?
MC4R antag cAMP: -1.0; Exocytosis inh: 3.8; MC4R ag barr: 4.7; Myeloid diff MLP: inactive; EBI2 antag: -10.2

Results for O=C(c1nc2ccc(Cl)cn2c1CNCC[C@@H]1C[C@@H]2C=C[C@H]1C2)N1CCCCCCC1 ?
MC4R antag cAMP: -5.7; Exocytosis inh: 28.5; MC4R ag barr: -2.5; Myeloid diff MLP: inactive; EBI2 antag: 60.9*; EBI2 antag conf: 42.4; EBI2 agonist: -0.3; bGal cs: 1.8

Results for CN1CCN(C(CNC(=O)C(=O)NC2CCCCC2)c2ccc(F)cc2)CC1 (stereo not given) ?
MC4R antag cAMP: 3.7; Exocytosis inh: -2.1; MC4R ag barr: -2.2; Myeloid diff MLP: inactive; EBI2 antag: 7.2

What do the screens show for `Oc1ccccc1/C=N/Nc1nc2ccccc2o1`?
MC4R antag cAMP: 19.5; Exocytosis inh: -0.1; MC4R ag barr: 1.4; Myeloid diff MLP: inconclusive; EBI2 antag: 12.3

How did O=S1(=O)CC(N2CCCCC2)CN1Cc1cn(Cc2ccc(F)cc2)nn1 (stereo not given) do in these assays?
Exocytosis inh: -3.4; Myeloid diff MLP: inactive; EBI2 antag: -11.7

Results for CCC(=O)c1ccc(OCC(O)CN2CCN(C(c3ccccc3)c3ccccc3)CC2)cc1 (stereo not given) ?
MC4R antag cAMP: 0.5; Exocytosis inh: 6.1; MC4R ag barr: 1.4; Myeloid diff MLP: inactive; EBI2 antag: 74.8*; EBI2 antag conf: 46.3; EBI2 agonist: 3.2; bGal cs: 3.2

What do the screens show for `O=C(Nc1ccc(Oc2ccccc2)nc1)C1CCCCN1Cc1ccco1` (stereo not given)?
MC4R antag cAMP: -15.9; Exocytosis inh: 21.2; MC4R ag barr: -0.5; EBI2 antag: 54.4*; EBI2 antag conf: 24.8; EBI2 agonist: 0.2; bGal cs: 3.6

What do the screens show for `COc1ccc2c(c1)oc1c(SCc3nc4ccccc4[nH]3)nc(C)nc12`?
MC4R antag cAMP: 4.9; Exocytosis inh: 45.7; MC4R ag barr: -1.2; Myeloid diff MLP: inactive; EBI2 antag: 77.7*; EBI2 antag conf: 50.8*; EBI2 agonist: -0.4; bGal cs: -4.9

How did COc1cccc(NC(=O)c2ccc3c(c2)C(=O)N(CC2CCCO2)C3=O)c1 (stereo not given) do in these assays?
MC4R antag cAMP: 0.2; Exocytosis inh: 1.0; MC4R ag barr: 0.8; Myeloid diff MLP: inactive; EBI2 antag: 60.1*; EBI2 antag conf: 32.0; EBI2 agonist: 0.4; bGal cs: 8.3

What do the screens show for `Cc1ccc(S(=O)(=O)N2CCN(C(=O)c3ccc4ccccc4n3)CC2)c(C)c1`?
MC4R antag cAMP: 5.0; Exocytosis inh: -3.7; MC4R ag barr: 0.8; Myeloid diff MLP: inactive; EBI2 antag: 54.6*; EBI2 antag conf: 45.4; EBI2 agonist: 1.2; bGal cs: 6.5

How did O=C(NCc1ccccc1)c1ccc(OC2CSC2)cc1 do in these assays?
MC4R antag cAMP: 4.0; Exocytosis inh: -4.5; MC4R ag barr: -1.3; Myeloid diff MLP: inactive; EBI2 antag: 29.5

Results for COc1ccc(Nc2oc(COc3ccc(OC)cc3)nc2C#N)cc1 ?
MC4R antag cAMP: -5.1; Exocytosis inh: -2.2; MC4R ag barr: -0.5; Myeloid diff MLP: inactive; EBI2 antag: 52.0*; EBI2 antag conf: 19.6; EBI2 agonist: -0.5; bGal cs: 9.0

How did O=C(/C=C1\C(=O)Nc2ccccc21)/C=C1\C(=O)Nc2ccccc21 do in these assays?
MC4R antag cAMP: 15.6; Exocytosis inh: -2.0; MC4R ag barr: -0.1; Myeloid diff MLP: inactive; EBI2 antag: 40.8*; EBI2 antag conf: 36.8; EBI2 agonist: -0.9; bGal cs: -19.0

Results for COCCCN1C(=O)c2ccc(C(=O)Nc3ccc(OC)cc3)cc2C1=O ?
MC4R antag cAMP: 3.4; Exocytosis inh: -4.1; MC4R ag barr: -2.0; Myeloid diff MLP: inactive; EBI2 antag: 58.1*; EBI2 antag conf: 48.8; EBI2 agonist: 2.2; bGal cs: 1.0

Results for O=C(COC(=O)c1cc(=O)[nH]c(=O)[nH]1)Nc1ccccc1F ?
MC4R antag cAMP: 5.6; Exocytosis inh: -0.9; MC4R ag barr: -2.5; Myeloid diff MLP: inactive; EBI2 antag: 3.3

How did CCNC(=O)C1(C)CCN(C(=O)c2cccs2)C1 (stereo not given) do in these assays?
MC4R antag cAMP: 7.0; Exocytosis inh: 0.7; MC4R ag barr: -1.3; Myeloid diff MLP: inactive; EBI2 antag: -2.1

How did Cc1nc(SCc2nc3ccccc3[nH]2)c2oc3cc([N+](=O)[O-])ccc3c2n1 do in these assays?
MC4R antag cAMP: -0.5; Exocytosis inh: 2.9; MC4R ag barr: -2.9; Myeloid diff MLP: inactive; EBI2 antag: 48.1*; EBI2 antag conf: 58.9*; EBI2 agonist: 0.2; bGal cs: 1.9

What do the screens show for `CC1CCCN(c2ccc(C(=O)Nc3ccc4c(c3)OCO4)cc2[N+](=O)[O-])C1` (stereo not given)?
MC4R antag cAMP: 2.6; Exocytosis inh: 0.3; MC4R ag barr: -1.2; Myeloid diff MLP: inactive; EBI2 antag: 45.9*; EBI2 antag conf: 33.9; EBI2 agonist: 0.8; bGal cs: 7.6

Assay outcomes as filed in PubChem BioAssay.
